Measurements from ChEMBL document CHEMBL1134518, “5-(Tryptophyl)amino-1,3-dioxoperhydropyrido[1,2-c]pyrimidine-based potent and selective CCK(1)receptor antagonists: structure-activity relationship studies on the substituent at N2-position” (J Med Chem, 2001).

Tests used:
[1] = biological target: T1, Cholecystokinin receptor type A (Rattus norvegicus, UniProt P30551); assay: Inhibition of [3H]pCCK-8 specific binding to cholecystokinin type A receptor in rat pancreas
T1 sequence (P30551 whole entry): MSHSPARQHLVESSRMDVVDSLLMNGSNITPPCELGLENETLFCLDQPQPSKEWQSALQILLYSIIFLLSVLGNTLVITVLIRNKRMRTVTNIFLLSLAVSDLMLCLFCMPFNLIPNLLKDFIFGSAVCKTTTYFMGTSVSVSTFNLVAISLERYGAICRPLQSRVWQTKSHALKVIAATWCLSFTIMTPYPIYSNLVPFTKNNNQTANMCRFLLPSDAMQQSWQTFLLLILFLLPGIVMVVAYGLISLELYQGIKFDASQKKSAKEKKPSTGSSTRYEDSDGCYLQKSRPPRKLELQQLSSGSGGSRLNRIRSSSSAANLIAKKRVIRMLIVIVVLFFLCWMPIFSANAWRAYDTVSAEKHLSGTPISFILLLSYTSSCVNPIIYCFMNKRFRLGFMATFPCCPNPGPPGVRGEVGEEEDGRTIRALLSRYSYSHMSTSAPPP
How it was run: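 Rat pancreas homogenized in Pipes-HCl pH 6.5 with 30 mM MgCl2, centrifuged twice at 50 000g, 10 min, 4 °C. Membranes (0.2 mg protein/tube) incubated with 0.5 nM [3H]pCCK-8, 30 mM MgCl2, bacitracin and SBTI (0.2 mg/mL each), 120 min, 25 °C. Seven test concentrations in triplicate, at least three experiments.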

[2] = biological target: T2, Gastrin/cholecystokinin type B receptor (Rattus norvegicus, UniProt P30553); assay: Inhibition of [3H]pCCK-8 specific binding cholecystokinin type B receptor in rat cerebral cortex membranes; type: cell membranes, Membrane
T2 sequence (P30553 whole entry): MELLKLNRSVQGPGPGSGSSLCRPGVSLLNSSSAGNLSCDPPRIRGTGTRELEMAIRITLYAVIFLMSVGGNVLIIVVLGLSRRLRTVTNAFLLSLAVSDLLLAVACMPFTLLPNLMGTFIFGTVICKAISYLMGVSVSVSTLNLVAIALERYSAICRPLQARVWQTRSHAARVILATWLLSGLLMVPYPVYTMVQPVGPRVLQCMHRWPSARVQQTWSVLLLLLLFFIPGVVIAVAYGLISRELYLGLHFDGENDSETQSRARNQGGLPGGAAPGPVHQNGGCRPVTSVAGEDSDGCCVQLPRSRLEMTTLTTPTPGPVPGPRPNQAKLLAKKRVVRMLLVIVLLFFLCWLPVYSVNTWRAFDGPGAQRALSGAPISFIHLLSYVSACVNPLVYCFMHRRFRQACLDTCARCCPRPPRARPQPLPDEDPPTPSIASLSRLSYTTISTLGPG
How it was run: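 Rat brain cortex homogenized in 50 mM Tris-HCl pH 7.4 with 5 mM MgCl2, centrifuged twice at 100 000g, 35 min, 4 °C. Membranes (0.45 mg protein/tube) incubated with 1 nM [3H]pCCK-8 plus bacitracin 0.2 mg/mL, 60 min, 25 °C. Seven test concentrations in triplicate, at least three experiments.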

Rattus norvegicus = species on record: Rattus norvegicus; assay: Inhibition of amylase release stimulated by CCK-8 (0.1 nM) in dispersed pancreatic acini; type: functional
How it was run: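 Pancreatic acini prepared by collagenase digestion (two 6 min incubations, 37 °C). Acini were suspended in theophylline/BSA-containing buffer and incubated 30 min, 37 °C, under O2 with 0.1 nM CCK-8 and increasing compound concentrations. Released amylase was measured as a percentage of acinar content. IC50 came from linear regression of % inhibition. Three to six experiments in duplicate.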

| SMILES | IC50 [1] [nM] | IC50 [2] [nM] | IC50 (Rattus norvegicus) [nM] |
| --- | --- | --- | --- |
| CC(C)(C)OC(=O)N[C@@H](Cc1c[nH]c2ccccc12)C(=O)N[C@@H]1CCCN2C(=O)N(c3cccc([N+](=O)[O-])c3)C(=O)C[C@@H]12 | 44 | > 10000 | 49.5 |
| CC(C)(C)OC(=O)N[C@@H](Cc1c[nH]c2ccccc12)C(=O)N[C@@H]1CCCN2C(=O)N(c3ccccc3)C(=O)C[C@@H]12 | 1.18 | > 10000 | 3.5 |
| Cc1cccc(N2C(=O)C[C@H]3[C@H](NC(=O)[C@H](Cc4c[nH]c5ccccc45)NC(=O)OC(C)(C)C)CCCN3C2=O)c1 | 3.98 | > 10000 | 10 |
| C[C@@H](c1ccccc1)N1C(=O)C[C@@H]2[C@@H](NC(=O)[C@H](Cc3c[nH]c4ccccc34)NC(=O)OC(C)(C)C)CCCN2C1=O | > 1000 | > 10000 | – |
| CC(C)(C)OC(=O)N[C@@H](Cc1c[nH]c2ccccc12)C(=O)NC1CCCN2C(=O)N(C(Cc3ccccc3)C(=O)O)C(=O)CC12 (stereo not given in full) | > 1000 | > 10000 | – |
| CN1C(=O)C[C@@H]2[C@@H](NC(=O)[C@H](Cc3c[nH]c4ccccc34)NC(=O)OC(C)(C)C)CCCN2C1=O | – | > 10000 | – |
| CN(C)c1ccc(N2C(=O)C[C@@H]3[C@@H](NC(=O)[C@H](Cc4c[nH]c5ccccc45)NC(=O)OC(C)(C)C)CCCN3C2=O)cc1 | > 1000 | 2320 | – |
| Cc1ccccc1N1C(=O)C[C@@H]2[C@@H](NC(=O)[C@H](Cc3c[nH]c4ccccc34)NC(=O)OC(C)(C)C)CCCN2C1=O | > 1000 | > 10000 | – |
| Cc1ccc(N2C(=O)C[C@H]3[C@H](NC(=O)[C@H](Cc4c[nH]c5ccccc45)NC(=O)OC(C)(C)C)CCCN3C2=O)cc1 | 2.9 | > 10000 | 16.6 |
| CC(C)(C)OC(=O)N[C@@H](Cc1c[nH]c2ccccc12)C(=O)N[C@@H]1CCCN2C(=O)N(c3ccc([N+](=O)[O-])cc3)C(=O)C[C@@H]12 | 12 | > 10000 | 64 |
| CC(C)(C)OC(=O)N[C@@H](Cc1c[nH]c2ccccc12)C(=O)N[C@H]1CCCN2C(=O)N(C3CCCCC3)C(=O)C[C@H]12 | 165 | 7160 | 287 |
| CN(C)c1ccc(N2C(=O)C[C@H]3[C@H](NC(=O)[C@H](Cc4c[nH]c5ccccc45)NC(=O)OC(C)(C)C)CCCN3C2=O)cc1 | 4.3 | > 10000 | 39.8 |
| CC(C)(C)OC(=O)N[C@@H](Cc1c[nH]c2ccccc12)C(=O)NC1CCCN2C(=O)N(c3cccc(O)c3)C(=O)CC12 (stereo not given in full) | > 1000 | > 10000 | – |
| CN(C)c1cccc(N2C(=O)C[C@H]3[C@H](NC(=O)[C@H](Cc4c[nH]c5ccccc45)NC(=O)OC(C)(C)C)CCCN3C2=O)c1 | 50.8 | > 10000 | – |
| CCOC(=O)[C@H](Cc1ccccc1)N1C(=O)C[C@@H]2[C@@H](NC(=O)[C@H](Cc3c[nH]c4ccccc34)NC(=O)OC(C)(C)C)CCCN2C1=O | > 1000 | > 10000 | – |
| CC(C)(C)OC(=O)N[C@@H](Cc1c[nH]c2ccccc12)C(=O)N[C@@H]1CCCN2C(=O)N(c3cccc4ccccc34)C(=O)C[C@@H]12 | 0.59 | > 10000 | 0.73 |
| CC(C)(C)OC(=O)N[C@@H](Cc1c[nH]c2ccccc12)C(=O)NC1CCCN2C(=O)N(c3cccc(C(=O)O)c3)C(=O)CC12 (stereo not given in full) | > 1000 | > 10000 | – |
| CC(C)(C)OC(=O)N[C@@H](Cc1c[nH]c2ccccc12)C(=O)N[C@H]1CCCN2C(=O)N(Cc3ccccc3)C(=O)C[C@H]12 | 22.7 | 6150 | – |
| CCOC(=O)[C@H](Cc1ccccc1)N1C(=O)C[C@H]2[C@H](NC(=O)[C@H](Cc3c[nH]c4ccccc34)NC(=O)OC(C)(C)C)CCCN2C1=O | > 1000 | > 10000 | – |
| C[C@H](c1ccccc1)N1C(=O)C[C@@H]2[C@@H](NC(=O)[C@H](Cc3c[nH]c4ccccc34)NC(=O)OC(C)(C)C)CCCN2C1=O | > 1000 | > 10000 | – |

| SMILES | IC50 [1] [nM] | IC50 [2] [nM] | IC50 (Rattus norvegicus) [nM] |
| --- | --- | --- | --- |
| CC(=O)Oc1cccc(N2C(=O)C[C@H]3[C@H](NC(=O)[C@H](Cc4c[nH]c5ccccc45)NC(=O)OC(C)(C)C)CCCN3C2=O)c1 | 70.3 | > 10000 | – |
| CC(C)(C)OC(=O)N[C@H](Cc1c[nH]c2ccccc12)C(=O)N[C@H]1CCCN2C(=O)N(c3cccc4ccccc34)C(=O)C[C@H]12 | > 1000 | > 10000 | – |
| COc1ccc(N2C(=O)CC3C(NC(=O)[C@H](Cc4c[nH]c5ccccc45)NC(=O)OC(C)(C)C)CCCN3C2=O)cc1 (stereo not given in full) | 15.9 | > 10000 | 38.1 |
| CC(C)(C)OC(=O)N[C@@H](Cc1c[nH]c2ccccc12)C(=O)N[C@H]1CCCN2C(=O)N(c3ccc([N+](=O)[O-])cc3)C(=O)C[C@H]12 | > 1000 | > 10000 | – |
| CC(C)(C)OC(=O)N[C@@H](Cc1c[nH]c2ccccc12)C(=O)N[C@H]1CCCN2C(=O)N(c3cccc([N+](=O)[O-])c3)C(=O)C[C@H]12 | > 1000 | > 10000 | – |
| CSCC[C@H](NC(=O)[C@H](Cc1ccc(O)cc1)NC(=O)[C@@H](N)CC(=O)O)C(=O)NCC(=O)N[C@@H](Cc1c[nH]c2ccccc12)C(=O)N[C@@H](CCSC)C(=O)N[C@@H](CC(=O)O)C(=O)N[C@@H](Cc1ccccc1)C(N)=O | 1.04 | – | – |
| CC(C)(C)OC(=O)N[C@H](Cc1c[nH]c2ccccc12)C(=O)N[C@@H]1CCCN2C(=O)N(c3cccc4ccccc34)C(=O)C[C@@H]12 | 15.4 | > 10000 | 93 |
| Cc1ccccc1N1C(=O)C[C@H]2[C@H](NC(=O)[C@H](Cc3c[nH]c4ccccc34)NC(=O)OC(C)(C)C)CCCN2C1=O | 0.97 | > 10000 | 1.89 |
| CC(C)(C)OC(=O)N[C@@H](Cc1c[nH]c2ccccc12)C(=O)N[C@H]1CCCN2C(=O)N(c3ccccc3)C(=O)C[C@H]12 | 628 | > 10000 | > 1000 |
| Cc1ccc(N2C(=O)C[C@@H]3[C@@H](NC(=O)[C@H](Cc4c[nH]c5ccccc45)NC(=O)OC(C)(C)C)CCCN3C2=O)cc1 | 200 | 2320 | – |
| CC(C)(C)OC(=O)N[C@@H](Cc1c[nH]c2ccccc12)C(=O)N[C@@H]1CCCN2C(=O)N(Cc3ccccc3)C(=O)C[C@@H]12 [IQM-95333] | – | > 10000 | – |
| CN(C)c1cccc(N2C(=O)C[C@@H]3[C@@H](NC(=O)[C@H](Cc4c[nH]c5ccccc45)NC(=O)OC(C)(C)C)CCCN3C2=O)c1 | > 1000 | > 10000 | – |
| C[C@H](c1ccccc1)N1C(=O)C[C@H]2[C@H](NC(=O)[C@H](Cc3c[nH]c4ccccc34)NC(=O)OC(C)(C)C)CCCN2C1=O | 15 | > 10000 | 12.6 |
| CC(C)(C)OC(=O)N[C@@H](Cc1c[nH]c2ccccc12)C(=O)N[C@H]1CCCN2C(=O)N(c3cccc4ccccc34)C(=O)C[C@H]12 | > 1000 | > 10000 | – |
| Cc1cccc(N2C(=O)C[C@@H]3[C@@H](NC(=O)[C@H](Cc4c[nH]c5ccccc45)NC(=O)OC(C)(C)C)CCCN3C2=O)c1 | 100 | 1320 | – |
| C[C@@H](c1ccccc1)N1C(=O)C[C@H]2[C@H](NC(=O)[C@H](Cc3c[nH]c4ccccc34)NC(=O)OC(C)(C)C)CCCN2C1=O | 6.89 | > 10000 | 112 |
| CC(C)(C)OC(=O)N[C@@H](Cc1c[nH]c2ccccc12)C(=O)N[C@H]1CCCN2C(=O)N(c3ccncc3)C(=O)C[C@H]12 (relative stereo) | 386 | > 10000 | – |
| CC(C)(C)OC(=O)N[C@@H](Cc1c[nH]c2ccccc12)C(=O)N[C@@H]1CCCN2C(=O)N(C3CCCCC3)C(=O)C[C@@H]12 | 0.6 | > 10000 | 3 |
| COC(=O)C(Cc1ccccc1)N1C(=O)CC2C(NC(=O)[C@H](Cc3c[nH]c4ccccc34)NC(=O)OC(C)(C)C)CCCN2C1=O (stereo not given in full) | > 1000 | > 10000 | – |
